Experimental data published in ChEMBL document CHEMBL4038284, “Synthesis of novel quinoline-based 4,5-dihydro-1H-pyrazoles as potential anticancer, antifungal, antibacterial and antiprotozoal agents” (Eur J Med Chem, 2017).
≈ marks a conversion by molar mass, not a printed value.

Experiments:
Cryptococcus neoformans [1] = experiment: Growth inhibition of Cryptococcus neoformans ATCC 32264 at 15.62 ug/ml incubated for 48 hrs under dark condition by broth microdilution method relative to control; format: functional; conditions: ATCC 32264, 48 h, read-out: GI
In short: (§1)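 CLSI M27-A3 broth microdilution in RPMI-1640, DMSO ≤1%. Inoculum 1-5 × 10^3 CFU/mL. Incubated 48 h at 30 °C, dark. % inhibition = 100 − (OD405 test − sterility control)/(OD405 growth control − sterility control), with growth and sterility control wells. Triplicate.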

Candida albicans [2] = experiment: Growth inhibition of Candida albicans ATCC 10231 at 62.5 ug/ml incubated for 48 hrs under dark condition by broth microdilution method relative to control; format: functional; conditions: ATCC 10231, 48 h, read-out: GI; in short: as §1
Cryptococcus neoformans [3] = experiment: Growth inhibition of Cryptococcus neoformans ATCC 32264 at 62.5 ug/ml incubated for 48 hrs under dark condition by broth microdilution method relative to control; format: functional; conditions: ATCC 32264, 48 h, read-out: GI; in short: as §1
Candida albicans [4] = experiment: Growth inhibition of Candida albicans ATCC 10231 at 125 ug/ml incubated for 48 hrs under dark condition by broth microdilution method relative to control; format: functional; conditions: ATCC 10231, 48 h, read-out: GI; in short: as §1
Cryptococcus neoformans [5] = experiment: Growth inhibition of Cryptococcus neoformans ATCC 32264 at 31.25 ug/ml incubated for 48 hrs under dark condition by broth microdilution method relative to control; format: functional; conditions: ATCC 32264, 48 h, read-out: GI; in short: as §1
Plasmodium falciparum = experiment: Antiplasmodial activity against chloroquine-sensitive Plasmodium falciparum 3D7 assessed as reduction in parasitic LDH activity after 48 hrs by Malstat reagent based […] method; format: functional; conditions: 3D7, 48 h
In short: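 Unsynchronized P. falciparum 3D7 at 0.5% parasitemia and 1% hematocrit in RPMI with 3% Albumax II. Exposed to 100, 25, 6.25 and 1.56 µg/mL for 48 h at 37 °C under 90% N2/5% CO2/5% O2. After three freeze-thaw cycles, LDH measured with Malstat and NBT/PES, 1 h in the dark, read at 650 nm. IC50 by Probit; triplicate, ≥2 experiments.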

Cryptococcus neoformans [6] = experiment: Growth inhibition of Cryptococcus neoformans ATCC 32264 at 3.4 ug/ml incubated for 48 hrs under dark condition by broth microdilution method relative to control; format: functional; conditions: ATCC 32264, 48 h, read-out: GI
Cryptococcus neoformans [7] = experiment: Antifungal activity against Cryptococcus neoformans ATCC 32264 incubated for 48 hrs under dark condition by broth microdilution method; format: functional; conditions: ATCC 32264, 48 h
In short: (§2)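 CLSI M27-A3 broth microdilution in RPMI-1640, DMSO ≤1%, compounds at 250-0.98 µg/mL final. Inoculum 1-5 × 10^3 CFU/mL. Incubated 48 h at 30 °C in a moist dark chamber, read at OD405. MIC80 and MIC50 taken from % inhibition dose-response curves (mean ± SEM, triplicate). Amphotericin B was the positive control.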

Neisseria gonorrhoeae = experiment: Antibacterial activity against beta lactamase positive Neisseria gonorrhoeae ATCC 31426 by oxidase test; format: functional
In short: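 Agar dilution MIC on GC agar with 1% isovitalex containing increasing compound concentrations. Plates inoculated with about 1×10^4 CFU (5 µL). MIC is the lowest concentration that inhibited growth, with growth confirmed by oxidase test. Run in duplicate, repeated at least three times.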

Trypanosoma cruzi = experiment: Antitrypanosomal activity against Trypanosoma cruzi Tulahuen intracellular amastigote harboring LacZ infected in human U937 cells after 72 hrs by CPRG/Nonidet reagent based spectrophotometric method; format: functional, cell-based; conditions: U-937, 72 h
In short: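 U-937 cells at 2.5 × 10^5 cells/mL in RPMI-1640 with 10% serum and 0.1 µg/mL PMA were infected with β-galactosidase-transfected Tulahuen epimastigotes at 5 parasites per cell. Infected cells were exposed to 50, 12.5, 3.125 and 0.78 µg/mL for 72 h. CPRG (100 uM) and 0.1% Nonidet P-40 were added for 3 h, read at 570 nm. EC50 by Probit. Triplicate, at least two experiments; benznidazole as reference.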

Pseudomonas aeruginosa = experiment: Antibacterial activity against Pseudomonas aeruginosa ATCC 27853 after 24 hrs by resazurin dye based microdilution assay; format: functional; conditions: ATCC 27853, 24 h
In short: (§3)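 MIC taken as the lowest concentration giving visible inhibition and/or by resazurin (1 mg/mL). Gentamicin was the control. Run in duplicate, repeated at least three times.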

Candida albicans [8] = experiment: Growth inhibition of Candida albicans ATCC 10231 at 15.62 ug/ml incubated for 48 hrs under dark condition by broth microdilution method relative to control; format: functional; conditions: ATCC 10231, 48 h, read-out: GI; in short: as §1
Cryptococcus neoformans [9] = experiment: Growth inhibition of Cryptococcus neoformans ATCC 32264 at 250 ug/ml incubated for 48 hrs under dark condition by broth microdilution method relative to control; format: functional; conditions: ATCC 32264, 48 h, read-out: GI; in short: as §1
Escherichia coli = experiment: Antibacterial activity against Escherichia coli ATCC 25922 after 24 hrs by resazurin dye based microdilution assay; format: functional; conditions: ATCC 25922, 24 h; in short: as §3
Klebsiella pneumoniae [10] = experiment: Antibacterial activity against ESBL positive Klebsiella pneumoniae ATCC 700603 after 24 hrs by resazurin dye based microdilution assay; format: functional; conditions: Klebsiella pneumoniae, 700603, 24 h; in short: as §3
Staphylococcus aureus [11] = experiment: Antibacterial activity against vancomycin-intermediate Staphylococcus aureus after 24 hrs by resazurin dye based microdilution assay; format: functional; in short: as §3
Klebsiella pneumoniae [12] = experiment: Antibacterial activity against carbapenemase positive Klebsiella pneumoniae BAA 1705 after 24 hrs by resazurin dye based microdilution assay; format: functional; conditions: BAA 1705, 24 h; in short: as §3
Leishmania panamensis = experiment: Antileshmanial activity against EpiR/GFP fused Leishmania panamensis MHOM/CO/87/UA140 intracellular amastigotes infected in human […] cells after 72 hrs by flow cytometric method; format: functional, cell-based; conditions: MHOM/CO/87/UA140, 72 h
In short: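 PMA-treated U-937 cells (3 × 10^5 cells/mL) infected with stationary-phase GFP L. panamensis promastigotes (15:1), 3 h at 34 °C, then washed. After 24 h, compounds added at 50, 12.5, 3.125 and 0.78 µg/mL for 72 h at 37 °C. EC50 by Probit; triplicate, two experiments.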

Staphylococcus aureus [13] = experiment: Antibacterial activity against methicillin-resistant Staphylococcus aureus ATCC 43300 after 24 hrs by resazurin dye based microdilution assay; format: functional; conditions: ATCC 43300, 24 h
In short: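 Broth microdilution in Mueller Hinton broth, inoculum 5 × 10^5 – 8 × 10^5. Compound stocks diluted in MHB with 5% DMSO and 0.1% Tween 80. Incubation 24 h at 35-37 °C. MIC is the lowest concentration with visible growth inhibition and/or by resazurin (1 mg/mL) read-out. Gentamicin as control. Run in duplicate, replicated at least three times.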

Candida albicans [14] = experiment: Growth inhibition of Candida albicans ATCC 10231 at 7.8 ug/ml incubated for 48 hrs under dark condition by broth microdilution method relative to control; format: functional; conditions: ATCC 10231, 48 h, read-out: GI; in short: as §1
Staphylococcus aureus [15] = experiment: Antibacterial activity against methicillin-sensitive Staphylococcus aureus ATCC 25923 after 24 hrs by resazurin dye based microdilution assay; format: functional; conditions: ATCC 25923, 24 h; in short: as §3
Candida albicans [16] = experiment: Growth inhibition of Candida albicans ATCC 10231 at 31.25 ug/ml incubated for 48 hrs under dark condition by broth microdilution method relative to control; format: functional; conditions: ATCC 10231, 48 h, read-out: GI; in short: as §1
Candida albicans [17] = experiment: Antifungal activity against Candida albicans ATCC 10231 incubated for 48 hrs under dark condition by broth microdilution method; format: functional; conditions: ATCC 10231, 48 h; in short: as §2
U-937 = experiment: Cytotoxicity against human U937 cells after 72 hrs by MTT assay; format: cell-based; conditions: u-937, 72 h
In short: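 Exponentially growing U-937 at 1 × 10^5 cells/mL in RPMI-1640 with 10% FBS were exposed to 200, 50, 12.5 and 3.125 µg/mL for 72 h at 37 °C, 5% CO2. MTT for 3 h, stopped with isopropanol/SDS, formazan read at 570 nm, blank-corrected. LC50 by Probit from % viability against untreated cells. Triplicate, at least two independent experiments.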

Cryptococcus neoformans [18] = experiment: Growth inhibition of Cryptococcus neoformans ATCC 32264 at 7.8 ug/ml incubated for 48 hrs under dark condition by broth microdilution method relative to control; format: functional; conditions: ATCC 32264, 48 h, read-out: GI; in short: as §1
Cryptococcus neoformans [19] = experiment: Growth inhibition of Cryptococcus neoformans ATCC 32264 at 125 ug/ml incubated for 48 hrs under dark condition by broth microdilution method relative to control; format: functional; conditions: ATCC 32264, 48 h, read-out: GI; in short: as §1
Candida albicans [20] = experiment: Growth inhibition of Candida albicans ATCC 10231 at 250 ug/ml incubated for 48 hrs under dark condition by broth microdilution method relative to control; format: functional; conditions: ATCC 10231, 48 h, read-out: GI; in short: as §1
Candida albicans [21] = experiment: Growth inhibition of Candida albicans ATCC 10231 at 3.4 ug/ml incubated for 48 hrs under dark condition by broth microdilution method relative to control; format: functional; conditions: ATCC 10231, 48 h, read-out: GI

| SMILES | inhibition of growth at 15.62 µg/mL (Cryptococcus neoformans [1]) [%] | inhibition of growth at 62.5 µg/mL (Candida albicans [2]) [%] | inhibition of growth at 62.5 µg/mL (Cryptococcus neoformans [3]) [%] | inhibition of growth at 125 µg/mL (Candida albicans [4]) [%] | inhibition of growth at 31.25 µg/mL (Cryptococcus neoformans [5]) [%] | EC50 (Plasmodium falciparum) [µg/mL] | inhibition of growth at 3.4 µg/mL (Cryptococcus neoformans [6]) [%] | MIC50 (Cryptococcus neoformans [7]) [µg/mL] | MIC80 (Cryptococcus neoformans [7]) [µg/mL] | MIC (Neisseria gonorrhoeae) [µg/mL] | EC50 (Trypanosoma cruzi) [µg/mL] | MIC (Pseudomonas aeruginosa) [µg/mL] | inhibition of growth at 15.62 µg/mL (Candida albicans [8]) [%] | inhibition of growth at 250 µg/mL (Cryptococcus neoformans [9]) [%] | MIC (Escherichia coli) [µg/mL] | MIC (Klebsiella pneumoniae [10]) [µg/mL] | MIC (Staphylococcus aureus [11]) [µg/mL] | MIC (Klebsiella pneumoniae [12]) [µg/mL] | EC50 (Leishmania panamensis) [µg/mL] | MIC (Staphylococcus aureus [13]) [µg/mL] | further results |
| --- | --- | --- | --- | --- | --- | --- | --- | --- | --- | --- | --- | --- | --- | --- | --- | --- | --- | --- | --- | --- | --- |
| O=CN1N=C(c2ccccc2)CC1c1cccc(Nc2ccnc3cc(Cl)ccc23)c1 (stereo not given) | 20.7 | 10.1 | 34.4 | 16.9 | 29.7 | 17.7 (≈ 41.4 µM) | 7.63 | 250 (≈ 586 µM) | ≥ 250 | > 1000 | > 0.6 | > 1000 | 4.31 | 54.1 | > 1000 | > 1000 | > 1000 | > 1000 | 1.72 (≈ 4.03 µM) | > 1000 | inhibition of growth at 7.8 µg/mL (Candida albicans [14]): 4.3%; MIC (Staphylococcus aureus [15]): > 1000 µg/mL; inhibition of growth at 31.25 µg/mL (Candida albicans [16]): 8.44%; MIC50 (Candida albicans [17]): ≥ 250 µg/mL; MIC80 (Candida albicans [17]): ≥ 250 µg/mL; LC50 (U-937): 1.3 µg/mL (≈ 3.05 µM); inhibition of growth at 7.8 µg/mL (Cryptococcus neoformans [18]): 11.2%; inhibition of growth at 125 µg/mL (Cryptococcus neoformans [19]): 47.2%; inhibition of growth at 250 µg/mL (Candida albicans [20]): 29.9%; inhibition of growth at 3.4 µg/mL (Candida albicans [21]): 2.19% |
| Clc1ccc(N2N=C(c3ccc(Br)cc3)CC2c2cccc(Nc3ccnc4cc(Cl)ccc34)c2)cc1 (stereo not given) | 0.14 | 13.7 | 17.8 | 23.4 | 17 | 10.3 (≈ 17.4 µM) | 0 | ≥ 250 | ≥ 250 | > 1000 | 29.5 (≈ 50.1 µM) | > 1000 | 6.77 | 27.5 | > 1000 | > 1000 | > 1000 | > 1000 | 16 (≈ 27.2 µM) | > 1000 | inhibition of growth at 7.8 µg/mL (Candida albicans [14]): 6.28%; MIC (Staphylococcus aureus [15]): > 1000 µg/mL; inhibition of growth at 31.25 µg/mL (Candida albicans [16]): 7.39%; MIC50 (Candida albicans [17]): ≥ 250 µg/mL; MIC80 (Candida albicans [17]): ≥ 250 µg/mL; LC50 (U-937): 35.7 µg/mL (≈ 60.7 µM); inhibition of growth at 7.8 µg/mL (Cryptococcus neoformans [18]): 0%; inhibition of growth at 125 µg/mL (Cryptococcus neoformans [19]): 23%; inhibition of growth at 250 µg/mL (Candida albicans [20]): 39.6%; inhibition of growth at 3.4 µg/mL (Candida albicans [21]): 3.47% |
